Results taken from ChEMBL document CHEMBL3351720, “Design, synthesis and evaluation of benzoisothiazolones as selective inhibitors of PHOSPHO1” (Bioorg Med Chem Lett, 2014).

Tests used:
Phosphomannomutase 2 = biological target: T1, Phosphomannomutase 2 (Homo sapiens, UniProt O15305); experiment: Inhibition of PMM2 (unknown origin)
T1 sequence (O15305 whole entry): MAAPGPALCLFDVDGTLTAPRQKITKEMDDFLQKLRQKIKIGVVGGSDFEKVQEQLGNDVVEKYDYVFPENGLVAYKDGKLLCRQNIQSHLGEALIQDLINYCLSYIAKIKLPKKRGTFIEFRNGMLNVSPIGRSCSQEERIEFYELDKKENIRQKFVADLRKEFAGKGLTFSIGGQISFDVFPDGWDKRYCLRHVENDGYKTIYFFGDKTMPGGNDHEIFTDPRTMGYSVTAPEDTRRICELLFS

[1] = biological target: T2, Phosphoethanolamine/phosphocholine phosphatase (Homo sapiens, UniProt Q8TCT1); experiment: Inhibition of PHOSPHO1 phosphoethanolamine activity (unknown origin) assessed as amount of inorganic phosphate release after 30 mins
T2 sequence (Q8TCT1 whole entry): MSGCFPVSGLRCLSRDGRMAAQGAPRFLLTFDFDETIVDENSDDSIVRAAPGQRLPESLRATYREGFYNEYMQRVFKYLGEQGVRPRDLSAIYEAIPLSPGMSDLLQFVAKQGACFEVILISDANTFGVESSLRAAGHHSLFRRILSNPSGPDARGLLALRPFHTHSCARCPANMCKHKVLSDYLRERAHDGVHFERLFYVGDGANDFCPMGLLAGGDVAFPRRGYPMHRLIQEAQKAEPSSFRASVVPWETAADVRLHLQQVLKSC

[2] = biological target: T3, Mannose-6-phosphate isomerase (Homo sapiens, UniProt P34949); experiment: Inhibition of phosphomannose isomerase (unknown origin)
T3 sequence (P34949 whole entry): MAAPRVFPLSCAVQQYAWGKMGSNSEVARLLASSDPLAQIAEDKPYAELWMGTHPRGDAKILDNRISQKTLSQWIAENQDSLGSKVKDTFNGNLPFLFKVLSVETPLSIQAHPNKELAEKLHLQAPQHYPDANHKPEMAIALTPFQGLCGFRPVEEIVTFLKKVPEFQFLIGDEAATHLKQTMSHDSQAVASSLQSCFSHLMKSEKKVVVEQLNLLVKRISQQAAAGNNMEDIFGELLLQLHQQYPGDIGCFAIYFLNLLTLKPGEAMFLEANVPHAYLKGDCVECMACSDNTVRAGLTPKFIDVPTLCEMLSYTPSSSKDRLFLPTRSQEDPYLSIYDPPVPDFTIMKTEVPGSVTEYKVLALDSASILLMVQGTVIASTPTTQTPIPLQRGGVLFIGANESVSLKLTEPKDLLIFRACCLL

[3] = Aqueous solubility of the compound in pH 5 pION buffer by UV kinetic solubility method; type: physicochemical
In short: (§1)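 Kinetic solubility in pION's buffer at pH 5.0, 6.2 or 7.4, reported in µg/ml. Part of an in vitro ADME panel.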

[4] = Aqueous solubility of the compound in pH 6.2 pION buffer by UV kinetic solubility method; type: physicochemical; in short: as §1
[5] = Aqueous solubility of the compound in pH 7.4 pION buffer by UV kinetic solubility method; type: physicochemical; in short: as §1
[6] = Permeability of the compound at donor pH 5.0 and acceptor pH 7.4 by PAMPA; type: ADME
In short: (§2)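 PAMPA with the acceptor compartment at pH 7.4 and the donor at pH 5.0, 6.2 or 7.4. Permeability reported as ×10^-6 cm/s. Part of an in vitro ADME panel.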

[7] = Permeability of the compound at donor pH 6.2 and acceptor pH 7.4 by PAMPA; type: ADME; in short: as §2
[8] = Permeability of the compound at donor pH 7.4 and acceptor pH 7.4 by PAMPA; type: ADME; in short: as §2
[9] = Plasma protein binding in human at 1 uM by LC-MS analysis; type: ADME, cell-free; details: read-out: PPB (converted)
In short: (§3)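 Read-out was % of compound bound in human or mouse plasma, each tested at 1 µM and 10 µM.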

[10] = Plasma protein binding in human at 10 uM by LC-MS analysis; type: ADME, cell-free; details: read-out: PPB (converted); in short: as §3
[11] = Plasma protein binding in mouse at 1 uM by LC-MS analysis; type: ADME, cell-free; details: read-out: PPB (converted); in short: as §3
[12] = Plasma protein binding in mouse at 10 uM by LC-MS analysis; type: ADME, cell-free; details: read-out: PPB (converted); in short: as §3
[13] = Cytotoxicity against human Fa2N-4 cells after 24 hrs by ATP-lite 1-step assay; type: cell-based; details: fa2n-4, 24 h, read-out: LC50 (the source's name)
[14] = Metabolic stability in human plasma assessed as compound remaining at 1 x pH7.4 PBS measured at 3 hrs by LC-MS/MS analysis; type: ADME, cell-free; details: pH 7.4, read-out: Stability
In short: (§4)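 Stability of each analogue was reported as % of compound remaining. For liver microsomes this was after 1 hr, with runs with and without NADPH. For plasma this was after 3 hrs in plasma mixed 1:1 with 1× PBS, pH 7.4. Both human and mouse matrices were used.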

[15] = Metabolic stability in human plasma assessed as compound remaining at 1:1 1 x pH7.4 PBS measured at 3 hrs by LC-MS/MS analysis; type: ADME, cell-free; details: pH 7.4, read-out: Stability; in short: as §4
[16] = Metabolic stability in mouse plasma assessed as compound remaining at 1 x pH7.4 PBS measured at 3 hrs by LC-MS/MS analysis; type: ADME, cell-free; details: pH 7.4, read-out: Stability; in short: as §4
[17] = Metabolic stability in mouse plasma assessed as compound remaining at 1:1 1 x pH7.4 PBS measured at 3 hrs by LC-MS/MS analysis; type: ADME, cell-free; details: pH 7.4, read-out: Stability; in short: as §4
[18] = Metabolic stability in human liver microsomes measured at 1 uM after 1 hr at pH 7.4 by LC-MS/MS analysis; type: ADME; details: read-out: Stability; in short: as §4
[19] = Metabolic stability in mouse liver microsomes measured at 1 uM after 1 hr at pH 7.4 by LC-MS/MS analysis; type: ADME; details: read-out: Stability; in short: as §4
[20] = biological target: T4, Ectonucleotide pyrophosphatase/phosphodiesterase family member 1 (Homo sapiens, UniProt P22413); experiment: Inhibition of NPP1 (unknown origin)
T4 sequence (P22413 whole entry): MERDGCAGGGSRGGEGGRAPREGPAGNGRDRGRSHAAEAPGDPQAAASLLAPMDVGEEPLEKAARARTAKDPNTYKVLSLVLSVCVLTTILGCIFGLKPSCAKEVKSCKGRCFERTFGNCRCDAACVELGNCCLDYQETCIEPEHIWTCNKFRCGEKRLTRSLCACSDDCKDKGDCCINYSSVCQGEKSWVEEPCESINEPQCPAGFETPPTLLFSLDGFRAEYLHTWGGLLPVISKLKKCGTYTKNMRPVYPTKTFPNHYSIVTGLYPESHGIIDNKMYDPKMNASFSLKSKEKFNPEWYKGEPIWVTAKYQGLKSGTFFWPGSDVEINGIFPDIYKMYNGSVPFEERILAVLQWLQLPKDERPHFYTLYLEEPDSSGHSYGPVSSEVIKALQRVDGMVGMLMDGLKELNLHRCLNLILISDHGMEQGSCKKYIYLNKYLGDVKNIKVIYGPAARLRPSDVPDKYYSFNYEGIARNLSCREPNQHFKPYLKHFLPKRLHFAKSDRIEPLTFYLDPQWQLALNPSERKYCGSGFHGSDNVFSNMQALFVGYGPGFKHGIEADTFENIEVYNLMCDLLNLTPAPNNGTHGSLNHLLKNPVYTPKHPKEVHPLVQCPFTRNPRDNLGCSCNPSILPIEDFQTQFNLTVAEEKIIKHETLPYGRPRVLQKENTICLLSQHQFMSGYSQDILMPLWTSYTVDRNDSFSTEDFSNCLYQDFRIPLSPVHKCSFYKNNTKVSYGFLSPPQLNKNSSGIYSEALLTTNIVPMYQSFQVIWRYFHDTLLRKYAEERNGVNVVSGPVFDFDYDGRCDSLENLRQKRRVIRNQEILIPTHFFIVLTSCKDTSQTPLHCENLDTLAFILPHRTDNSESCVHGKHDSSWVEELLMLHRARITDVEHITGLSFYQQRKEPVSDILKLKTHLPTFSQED

[21] = Inhibition of Streptococcus pneumoniae diphosphomevalonate decarboxylase assessed as conversion of (R)-5-diphosphomevalonate to ADP by fluorometry
[22] = biological target: T5, Alkaline phosphatase, tissue-nonspecific isozyme (Homo sapiens, UniProt P05186)
T5 sequence (P05186 whole entry): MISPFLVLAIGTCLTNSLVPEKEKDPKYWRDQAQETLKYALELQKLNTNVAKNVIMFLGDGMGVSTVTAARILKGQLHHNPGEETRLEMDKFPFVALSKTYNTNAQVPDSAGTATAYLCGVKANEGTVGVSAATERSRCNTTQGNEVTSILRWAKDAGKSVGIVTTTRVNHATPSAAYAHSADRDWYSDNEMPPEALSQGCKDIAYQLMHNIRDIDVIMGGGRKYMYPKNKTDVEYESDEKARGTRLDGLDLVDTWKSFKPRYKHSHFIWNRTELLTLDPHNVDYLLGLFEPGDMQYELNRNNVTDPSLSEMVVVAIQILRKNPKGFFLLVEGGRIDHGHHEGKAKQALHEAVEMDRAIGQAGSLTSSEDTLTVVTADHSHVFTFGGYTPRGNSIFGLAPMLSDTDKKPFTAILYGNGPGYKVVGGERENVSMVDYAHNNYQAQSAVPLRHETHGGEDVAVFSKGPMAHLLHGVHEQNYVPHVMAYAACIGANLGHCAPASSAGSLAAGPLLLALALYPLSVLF

Compound: Cc1ccc(-n2sc3ccccc3c2=O)cc1S(=O)(=O)N1CCCCC1
- IC50 (Phosphomannomutase 2): 11 µM

Compound: Cc1ccc(-n2sc3ccccc3c2=O)cc1
- IC50 [1]: 1.3 µM
- IC50 [2]: 3.9 µM
- IC50 (Phosphomannomutase 2): > 30 µM

Compound: O=c1c2ccc(F)cc2sn1-c1ccccc1
- IC50 [1]: 0.79 µM
- IC50 [2]: 1.3 µM
- IC50 (Phosphomannomutase 2): > 50 µM

Compound: O=c1c2ccccc2sn1-c1cccc(Cl)c1
- IC50 (Phosphomannomutase 2): > 30 µM

Compound: O=c1c2ccccc2sn1-c1ccc(F)c(Cl)c1
- IC50 [2]: > 50 µM
- IC50 (Phosphomannomutase 2): > 100 µM

Compound: CN(C)C(=O)c1cccc(-n2sc3ccccc3c2=O)c1
- solubility kinetic [3]: > 30 µg/mL
- solubility kinetic [4]: > 30 µg/mL
- solubility kinetic [5]: > 30 µg/mL
- permeability [6]: 94 ×10⁻⁶ cm/s
- permeability [7]: 92 ×10⁻⁶ cm/s
- permeability [8]: 97 ×10⁻⁶ cm/s
- fraction unbound at 1 µM [9]: 0.587
- fraction unbound at 10 µM [10]: 0.558
- fraction unbound at 1 µM [11]: 0.52
- fraction unbound at 10 µM [12]: 0.533
- CC50 [13]: > 50 µM
- remaining at 3 h [14]: 18.9%
- remaining at 3 h [15]: 60%
- remaining at 3 h [16]: 76.2%
- remaining at 3 h [17]: 56.9%
- remaining at 1 h, 1 µM [18]: 45.7%
- remaining at 1 h, 1 µM [19]: 56.6%
- IC50 [20]: > 30 µM
- IC50 [21]: 24 µM
- IC50 [22]: > 100 µM

Compound: O=c1c2ccc(F)cc2sn1-c1ccc(F)cc1
- IC50 [1]: > 10 µM
- IC50 [2]: 3.6 µM
- IC50 (Phosphomannomutase 2): > 50 µM

Compound: O=c1c2ccccc2sn1-c1ccc(F)cc1
- IC50 [2]: 3.4 µM
- IC50 (Phosphomannomutase 2): > 20 µM

Compound: Cc1cccc(-n2sc3ccccc3c2=O)c1
- IC50 (Phosphomannomutase 2): > 20 µM

Compound: O=c1c2ccccc2sn1-c1ccc(Cl)c(S(=O)(=O)N2CCOCC2)c1
- IC50 (Phosphomannomutase 2): 63 µM

Compound: Cc1ccc(C)c(-n2sc3cc(F)ccc3c2=O)c1
- IC50 [1]: 3.3 µM
